Laboratory results: ChEMBL document CHEMBL1275252, “First survey of metallo-beta-lactamases in clinical isolates of Pseudomonas aeruginosa in a German university hospital” (2010)

How the values were obtained:
Format in all cases: functional
Pseudomonas aeruginosa [1] = assay: Antimicrobial activity against metallo-beta-lactamase-negative Pseudomonas aeruginosa isolate PA459
In short: (§1)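 MBL-negative clinical P. aeruginosa isolates with reduced imipenem susceptibility, collected at the study hospital, some from cystic fibrosis patients. Species identity was confirmed by automated Gram-negative identification card. MIC was read in μg/ml.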

Pseudomonas aeruginosa [2] = assay: Antimicrobial activity against Pseudomonas aeruginosa isolate PA477 expressing VIM-2 beta-lactamase
Pseudomonas aeruginosa [3] = assay: Antimicrobial activity against Pseudomonas aeruginosa isolate PA465 expressing VIM-2 beta-lactamase
Pseudomonas aeruginosa [4] = assay: Antimicrobial activity against Pseudomonas aeruginosa isolate PA465 expressing VIM-2 beta-lactamase in presence of Tazobactam
Pseudomonas aeruginosa [5] = assay: Antimicrobial activity against metallo-beta-lactamase-negative Pseudomonas aeruginosa isolate PA507 in presence of Tazobactam
Pseudomonas aeruginosa [6] = assay: Antimicrobial activity against Pseudomonas aeruginosa isolate PA510 expressing VIM-2 beta-lactamase
Pseudomonas aeruginosa [7] = assay: Antimicrobial activity against Pseudomonas aeruginosa isolate PA500 expressing VIM-1 beta-lactamase
Pseudomonas aeruginosa [8] = assay: Antimicrobial activity against Pseudomonas aeruginosa isolate PA481 expressing VIM-2 beta-lactamase
Pseudomonas aeruginosa [9] = assay: Antimicrobial activity against metallo-beta-lactamase-negative Pseudomonas aeruginosa isolate PA483 in presence of Tazobactam
Pseudomonas aeruginosa [10] = assay: Antimicrobial activity against metallo-beta-lactamase-negative Pseudomonas aeruginosa isolate PA479
Pseudomonas aeruginosa [11] = assay: Antimicrobial activity against metallo-beta-lactamase-negative Pseudomonas aeruginosa isolate PA459 in presence of Tazobactam
Pseudomonas aeruginosa [12] = assay: Antimicrobial activity against Pseudomonas aeruginosa isolate PA399 expressing VIM-2 beta-lactamase in presence of Tazobactam
Pseudomonas aeruginosa [13] = assay: Antimicrobial activity against metallo-beta-lactamase-negative Pseudomonas aeruginosa isolate PA460
Pseudomonas aeruginosa [14] = assay: Antimicrobial activity against metallo-beta-lactamase-negative Pseudomonas aeruginosa isolate PA479 in presence of Tazobactam
Pseudomonas aeruginosa [15] = assay: Antimicrobial activity against Pseudomonas aeruginosa isolate PA475 expressing VIM-2 beta-lactamase
Pseudomonas aeruginosa [16] = assay: Antimicrobial activity against Pseudomonas aeruginosa isolate PA469 expressing VIM-2 beta-lactamase
Pseudomonas aeruginosa [17] = assay: Antimicrobial activity against Pseudomonas aeruginosa isolate PA475 expressing VIM-2 beta-lactamase in presence of Tazobactam
Pseudomonas aeruginosa [18] = assay: Antimicrobial activity against Pseudomonas aeruginosa isolate PA469 expressing VIM-2 beta-lactamase in presence of Tazobactam
Pseudomonas aeruginosa [19] = assay: Antimicrobial activity against Pseudomonas aeruginosa isolate PA510 expressing VIM-2 beta-lactamase in presence of Tazobactam
Pseudomonas aeruginosa [20] = assay: Antimicrobial activity against Pseudomonas aeruginosa isolate PA462 expressing VIM-2 beta-lactamase in presence of Tazobactam
Pseudomonas aeruginosa [21] = assay: Antimicrobial activity against metallo-beta-lactamase-negative Pseudomonas aeruginosa isolate PA460 in presence of Tazobactam
Pseudomonas aeruginosa [22] = assay: Antimicrobial activity against metallo-beta-lactamase-negative Pseudomonas aeruginosa isolate PA509
Pseudomonas aeruginosa [23] = assay: Antimicrobial activity against Pseudomonas aeruginosa isolate PA399 expressing VIM-2 beta-lactamase
Pseudomonas aeruginosa [24] = assay: Antimicrobial activity against metallo-beta-lactamase-negative Pseudomonas aeruginosa isolate PA494 in presence of Tazobactam
Pseudomonas aeruginosa [25] = assay: Antimicrobial activity against Pseudomonas aeruginosa isolate PA462 expressing VIM-2 beta-lactamase
Pseudomonas aeruginosa [26] = assay: Antimicrobial activity against metallo-beta-lactamase-negative Pseudomonas aeruginosa isolate PA507; in short: as §1
Pseudomonas aeruginosa [27] = assay: Antimicrobial activity against metallo-beta-lactamase-negative Pseudomonas aeruginosa isolate PA494
Pseudomonas aeruginosa [28] = assay: Antimicrobial activity against Pseudomonas aeruginosa isolate PA481 expressing VIM-2 beta-lactamase in presence of Tazobactam
Pseudomonas aeruginosa [29] = assay: Antimicrobial activity against Pseudomonas aeruginosa isolate PA500 expressing VIM-1 beta-lactamase in presence of Tazobactam
Pseudomonas aeruginosa [30] = assay: Antimicrobial activity against metallo-beta-lactamase-negative Pseudomonas aeruginosa isolate PA483
Pseudomonas aeruginosa [31] = assay: Antimicrobial activity against Pseudomonas aeruginosa isolate PA477 expressing VIM-2 beta-lactamase in presence of Tazobactam
Pseudomonas aeruginosa [32] = assay: Antimicrobial activity against metallo-beta-lactamase-negative Pseudomonas aeruginosa isolate PA509 in presence of Tazobactam

Structure (SMILES): CCN1CCN(C(=O)N[C@@H](C(=O)N[C@@H]2C(=O)N3[C@@H]2SC(C)(C)[C@@H]3C(=O)O)c2ccccc2)C(=O)C1=O [PIPERACILLIN]
- MIC (Pseudomonas aeruginosa [1]): ≥ 128 µg/mL
- MIC (Pseudomonas aeruginosa [2]): ≥ 128 µg/mL
- MIC (Pseudomonas aeruginosa [3]): ≥ 128 µg/mL
- MIC (Pseudomonas aeruginosa [4]): 64 µg/mL
- MIC (Pseudomonas aeruginosa [5]): ≥ 128 µg/mL
- MIC (Pseudomonas aeruginosa [6]): ≥ 128 µg/mL
- MIC (Pseudomonas aeruginosa [7]): ≥ 128 µg/mL
- MIC (Pseudomonas aeruginosa [8]): ≥ 128 µg/mL
- MIC (Pseudomonas aeruginosa [9]): ≥ 128 µg/mL
- MIC (Pseudomonas aeruginosa [10]): ≥ 128 µg/mL
- MIC (Pseudomonas aeruginosa [11]): ≥ 128 µg/mL
- MIC (Pseudomonas aeruginosa [12]): ≥ 128 µg/mL
- MIC (Pseudomonas aeruginosa [13]): ≥ 128 µg/mL
- MIC (Pseudomonas aeruginosa [14]): ≥ 128 µg/mL
- MIC (Pseudomonas aeruginosa [15]): ≥ 128 µg/mL
- MIC (Pseudomonas aeruginosa [16]): ≥ 128 µg/mL
- MIC (Pseudomonas aeruginosa [17]): ≥ 128 µg/mL
- MIC (Pseudomonas aeruginosa [18]): ≥ 128 µg/mL
- MIC (Pseudomonas aeruginosa [19]): ≥ 128 µg/mL
- MIC (Pseudomonas aeruginosa [20]): ≥ 128 µg/mL
- MIC (Pseudomonas aeruginosa [21]): ≥ 128 µg/mL
- MIC (Pseudomonas aeruginosa [22]): ≥ 128 µg/mL
- MIC (Pseudomonas aeruginosa [23]): ≥ 128 µg/mL
- MIC (Pseudomonas aeruginosa [24]): ≥ 128 µg/mL
- MIC (Pseudomonas aeruginosa [25]): ≥ 128 µg/mL
- MIC (Pseudomonas aeruginosa [26]): ≥ 128 µg/mL
- MIC (Pseudomonas aeruginosa [27]): ≥ 128 µg/mL
- MIC (Pseudomonas aeruginosa [28]): ≥ 128 µg/mL
- MIC (Pseudomonas aeruginosa [29]): ≥ 128 µg/mL
- MIC (Pseudomonas aeruginosa [30]): ≥ 128 µg/mL
- MIC (Pseudomonas aeruginosa [31]): ≥ 128 µg/mL
- MIC (Pseudomonas aeruginosa [32]): ≥ 128 µg/mL
